The record followed here is ChEMBL document CHEMBL2396634, “An effective prodrug strategy to selectively enhance ocular exposure of a cannabinoid receptor (CB1/2) agonist” (J Med Chem, 2013).

Series [1] in a line: Aqueous solubility of the compound at pH 6.8. The series is classed as physicochemical.
Series [2] can be described thus: AUC in Brown Norway rat iris and ciliary body administered topically after 3 hrs. The series is classed as ADME, tissue-based. Details: time < 3 hr; concentration or dose not given beside the values; call rule not given here. The following applies: topical or ocular. In short, it runs like this: (§1)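 Adult male Brown Norway rats (200−250 g) received a single topical 4 μL dose of 0.1% solution to each eye (5% cremaphor EL, 0.78% NaCl, 0.1% Na3PO4 in sterile water, pH 6.8). Composite design, three animals per group, sampled at 0.25, 1 and 3 h. Plasma taken by cardiac puncture. Eyes enucleated and PBS-rinsed, tissues dissected and homogenized. Parent drug measured by LC/MS/MS. AUC over 0−3 h.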

A short description of series [3]: (§2) AUC in Brown Norway rat plasma administered topically after 3 hrs. The series is classed as ADME, cell-free. Set-up: time < 3 hr; concentration or dose not given beside the values. The following applies: Brown Norway, topical or ocular. In a few lines:
as §1

Series [4] has as its system Plasma. The description is as §2. The following applies: topical_or_ocular, 3 h, BLD = below limit of detection. The format is ADME, cell-free. Set-up: time < 3 hr; concentration or dose not given beside the values. In a few lines: as §1
The subject of series [5] is Iris and ciliary body (Rattus norvegicus). Kind of series: AUC in Brown Norway rat iris and ciliary body administered topically after 3 hrs. The following applies: in vivo, topical_or_ocular, BLD = below limit of detection.
A short description of series [6]: Drug uptake in Brown Norway rat ciliary body administered topically after 1 hr. The format is ADME, tissue-based. Particulars: in vivo, topical_or_ocular. In short, it runs like this: (§3)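 Abbreviated ocular PK in male Brown Norway rats, 200−250 g. Single topical 4 μL dose per eye of 0.1% solution in 5% cremaphor EL, 0.78% NaCl, 0.1% Na3PO4, water, pH 6.8. Three animals per group, sampled at 0.25, 1 and 3 h. Tissues homogenized in PBS with 10% acetonitrile.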

Series [7] is described as follows: Drug uptake in Brown Norway rat iris administered topically after 1 hr. The following applies: in vivo, topical_or_ocular. The series is classed as ADME, tissue-based. In short, it runs like this: as §3
For series [8], the system named is Plasma. Nature of the series: Drug uptake in Brown Norway rat plasma administered topically after 3 hrs. The format is ADME, cell-free. The following applies: topical_or_ocular. In a few lines: as §3
Series [9] in a line: Drug uptake in Brown Norway rat aqueous humor administered topically after 3 hrs. The series is classed as ADME, tissue-based, Aqueous humor of eyeball. The following applies: in vivo, topical_or_ocular. In a few lines:
as §3

Series [10] in a line: Drug uptake in Brown Norway rat ciliary body administered topically after 3 hrs. The format is ADME, tissue-based. The following applies: in vivo, topical_or_ocular. In a few lines:
as §3

Series [11] can be described thus: Drug uptake in Brown Norway rat iris administered topically after 3 hrs. The following applies: in vivo, topical_or_ocular. The series is classed as ADME, tissue-based. In short, it runs like this: as §3
Series [12] in a line: Drug uptake in Brown Norway rat cornea administered topically after 3 hrs. The following applies: in vivo, topical_or_ocular. The series is classed as ADME, tissue-based. In short, it runs like this:
as §3

Series [13] in a line: Tmax in Brown Norway rat plasma administered topically. The following applies: topical or ocular. The series is classed as ADME, cell-free. In short, it runs like this:
(§4)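 Male Brown Norway rats, 200−250 g, dosed once topically with 4 μL of a 0.02% clinical formulation per eye. Composite design with 3 animals per time point. Cornea, aqueous humor, iris/ciliary body and plasma collected at 0 (untreated), 0.083, 0.25, 0.5, 1, 3, 6 and 24 h. Eyes rinsed in PBS after enucleation.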

Series [14] can be described thus: Tmax in Brown Norway rat iris administered topically. The following applies: topical or ocular. The format is ADME, tissue-based. In short, it runs like this:
as §4

A short description of series [15]: Tmax in Brown Norway rat cornea administered topically. The series is classed as ADME, tissue-based. Particulars: topical or ocular. In a few lines:
as §4

Series [16] in a line: Tmax in Brown Norway rat aqueous humor administered topically. The series is classed as ADME, tissue-based, Aqueous humor of eyeball. Particulars: topical or ocular. In short, it runs like this: as §4
Series [17] can be described thus: Cmax in Brown Norway rat plasma administered topically. Particulars: topical or ocular. The format is ADME, cell-free. In a few lines:
as §4

Series [18] in a line: Cmax in Brown Norway rat iris administered topically. The series is classed as ADME, tissue-based. Particulars: topical or ocular. In short, it runs like this:
as §4

Series [19] in a line: Cmax in Brown Norway rat cornea administered topically. Particulars: topical or ocular. The format is ADME, tissue-based. In a few lines: as §4
The nature of series [20]: Cmax in Brown Norway rat aqueous humor administered topically. The format is ADME, tissue-based, Aqueous humor of eyeball. The following applies: topical or ocular. In short, it runs like this: as §4
A short description of series [21]: AUC (0 to last) in Brown Norway rat cornea administered topically. The format is ADME, tissue-based. Set-up: time 0 - last. Particulars: topical or ocular. In a few lines:
as §4

Series [22] can be described thus: AUC (0 to last) in Brown Norway rat aqueous humor administered topically. The series is classed as ADME. Details: time 0 - last. The following applies: topical or ocular. In a few lines: as §4
For series [23], the target named is Cannabinoid receptor 2 (Homo sapiens, UniProt P34972). Nature of the series: Agonist activity at CB2 receptor (unknown origin).
Cannabinoid receptor 2, sequence (P34972 whole entry): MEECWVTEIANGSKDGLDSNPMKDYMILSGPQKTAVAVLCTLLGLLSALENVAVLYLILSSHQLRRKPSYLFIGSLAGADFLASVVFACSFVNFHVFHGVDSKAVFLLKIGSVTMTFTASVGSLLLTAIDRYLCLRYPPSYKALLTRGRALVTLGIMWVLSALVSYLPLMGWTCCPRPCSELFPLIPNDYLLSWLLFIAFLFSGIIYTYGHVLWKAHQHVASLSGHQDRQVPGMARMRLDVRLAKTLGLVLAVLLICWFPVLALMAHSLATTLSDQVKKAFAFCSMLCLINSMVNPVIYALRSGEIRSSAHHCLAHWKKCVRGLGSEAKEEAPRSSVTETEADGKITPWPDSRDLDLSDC
The target of series [24] is Cannabinoid receptor 1 (Homo sapiens, UniProt P21554). Kind of series: Agonist activity at CB1 receptor (unknown origin).
Cannabinoid receptor 1, sequence (P21554 whole entry): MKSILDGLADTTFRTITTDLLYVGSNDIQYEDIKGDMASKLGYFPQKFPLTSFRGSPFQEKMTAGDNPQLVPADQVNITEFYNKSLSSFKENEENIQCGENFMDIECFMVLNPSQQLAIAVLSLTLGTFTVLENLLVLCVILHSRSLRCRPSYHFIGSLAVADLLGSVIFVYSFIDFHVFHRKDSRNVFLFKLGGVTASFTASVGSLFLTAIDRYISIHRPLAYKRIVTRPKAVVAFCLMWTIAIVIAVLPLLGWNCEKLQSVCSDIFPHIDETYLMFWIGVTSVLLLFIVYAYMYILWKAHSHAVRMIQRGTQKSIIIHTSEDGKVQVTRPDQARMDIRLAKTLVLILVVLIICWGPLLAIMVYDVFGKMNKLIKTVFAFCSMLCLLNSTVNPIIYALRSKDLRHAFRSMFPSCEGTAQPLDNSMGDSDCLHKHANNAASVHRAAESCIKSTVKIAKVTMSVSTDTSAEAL

A word on the solubility: it is the dissolved amount per volume that the medium holds. For orientation: AUC means the area under the concentration-time curve, a measure of exposure. One may read the Tmax as the time from dosing to the highest level. Broadly, the Cmax is the peak of the concentration-time curve. The AUC(0-t) is exposure summed from dosing to a finite time, without extrapolation to infinity. One may read the IC50 as the concentration that gives 50% inhibition.

Molecules are shown by their SMILES. In brackets after ≈: the same amount, converted by molar mass.

In the case of `CCOC(=O)c1c(C)cc2nc(COC(=O)NCCOC(=O)[C@@H](NC(=O)[C@H](N)C(C)C)C(C)C)n(-c3ccccc3S(=O)(=O)NC)c(=O)c2c1C`, the solubility entry in series [1] (buffer) is reported as “soluble”.

As to `CCOC(=O)c1c(C)cc2nc(COC(=O)NCCOP(=O)(O)O)n(-c3ccccc3S(=O)(=O)NC)c(=O)c2c1C`, the AUC at 3 h in [2] came out at 0.017 µM·h; in [3], 0.01 µM·h. In series [1] (buffer), the solubility entry is recorded as “soluble”.

`CCOC(=O)c1c(C)cc2nc(COC(=O)NCCOC(=O)CN)n(-c3ccccc3S(=O)(=O)NC)c(=O)c2c1C`: the AUC at 3 h was 0.0174 µM·h in [2] and 0.0039 µM·h in series [3]. Also, the solubility entry in series [1] (buffer) is “soluble”.

`CCOC(=O)c1c(C)cc2nc(COC(=O)NCCOC(=O)CCN)n(-c3ccccc3S(=O)(=O)NC)c(=O)c2c1C`: the solubility result in series [1] (buffer) is reported as “soluble”. The AUC entry in series [4] and in series [5] was “BLD” throughout.

As to `CCOC(=O)c1c(C)cc2nc(COC(=O)NCCOC(=O)C3CCCCN3)n(-c3ccccc3S(=O)(=O)NC)c(=O)c2c1C` (stereo not drawn), the AUC at 3 h in series [2] came to 0.0367 µM·h; in series [3], 0.0118 µM·h. Also, the solubility entry in series [1] (buffer) is on record as “soluble”.

On to `CCOC(=O)c1c(C)cc2nc(COC(=O)NCCOC(=O)CN3CCCCC3)n(-c3ccccc3S(=O)(=O)NC)c(=O)c2c1C`, for which the area under the curve (AUC) at 3 h in [2] amounted to 0.321 µM·h. For the same compound, the solubility result in series [1] (buffer) is reported as “soluble”. Besides, in series [4], the AUC result was “BLD”.

On to `CCOC(=O)c1c(C)cc2nc(COC(=O)NCCOC(=O)c3cn4ccccc4n3)n(-c3ccccc3S(=O)(=O)NC)c(=O)c2c1C`, for which the solubility result in [1] (buffer) is listed as “soluble”. Moreover, the AUC entry in series [4] and in series [5] was “BLD” each time.

For the compound `CCOC(=O)c1c(C)cc2nc(COC(=O)NCCOC(=O)c3cccnc3)n(-c3ccccc3S(=O)(=O)NC)c(=O)c2c1C`, the AUC at 3 h in series [2] was found to be 0.213 µM·h. For the same compound, the solubility entry in series [1] (buffer) was “soluble”. The exposure (AUC) result in [4] is reported as “BLD”.

Consider `CCOC(=O)c1c(C)cc2nc(COC(=O)NCCOC(=O)[C@H](N)c3ccccc3Cl)n(-c3ccccc3S(=O)(=O)NC)c(=O)c2c1C`, for which the solubility result in series [1] (buffer) is listed as “soluble”. Besides, the AUC at 3 h in series [3] was determined as 0.0036 µM·h. Besides, the AUC entry in series [5] is on record as “BLD”.

On to `CCOC(=O)c1c(C)cc2nc(COC(=O)NCCOC(=O)[C@@H](N)C(C)C)n(-c3ccccc3S(=O)(=O)NC)c(=O)c2c1C`, for which the results for the AUC at 3 h in series [2] and in series [3] were 0.04 µM·h and 0.02 µM·h, respectively. Also, the solubility result in series [1] (buffer) was “soluble”.

As for `CCOC(=O)c1c(C)cc2nc(COC(=O)NCCOC(=O)[C@H](NC(=O)[C@@H](N)C(C)C)C(C)C)n(-c3ccccc3S(=O)(=O)NC)c(=O)c2c1C`, in series [2], the AUC at 3 h was determined as 0.104 µM·h. The solubility entry in series [1] (buffer) was “soluble”. The AUC result in series [4] was “BLD”.

For `CCOC(=O)c1c(C)cc2nc(COC(=O)NCCO)n(-c3ccccc3S(=O)(=O)NC)c(=O)c2c1C` [SAD448], the Drug uptake entry in [6], in [7], in series [8], in [9], in [10] and in [11] was “Not Active” in each case. Moreover, the Drug uptake entry in series [12] is “Not Active”. Moreover, the Tmax in series [13], in [14], in series [15] and in [16] was 4.98 min each time. For the same compound, the Cmax in [17] turned out to be 9 nM; in series [18], 18 nM; in series [19], 50 nM; in series [20] it was 82 nM. In addition, the results for the AUC(0-t) in series [21] and in [22] were 0.043 µM·h and 0.05 µM·h, respectively. Moreover, the solubility in series [1] (aqueous medium, read-out: solubility) came out at 340 µM (≈ 181 µg/mL). Besides, the concentration for half-maximal inhibition (IC50) in series [23] is 3.5 nM; in series [24] it was 94 nM. This compound yielded an area under the curve (AUC) at 3 h in series [3] of 0.014 µM·h. The AUC entry in [5] is on record as “BLD”.
